# From PubChem BioAssay
# Only some compounds are listed: those with a hit (about 2.6% of all), similar ones and a draw of the others.
# Platelet DG rel = inhibitors of platelet dense granule secretion, primary screen, cell-based, MLPCN, human platelets; AID 1663, 2009; human platelet-rich plasma, SFLLRN dense granule ATP release, luminescence; 0.22% of 300,000 active; inhibition, %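 (compounds screened at 7.5 µM in platelet-rich plasma)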;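 active = mean replicate score, as percent of positive control, at or above 50; inconclusive = mean below 50 but at least one replicate at or above 50; inactive = mean and every replicate below 50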
# SENP8 block-1 = SENP8 protease inhibitors, primary screen, biochemical, luminescence. Sentrin-specific protease 8 (Homo sapiens), Q96LD8. purified SENP8, Z-RLRGG-aminoluciferin cleavage. inhibition, % at 10 µM. 1.2% of 330,000 active; in the data active = inhibition above about 50%
# Target sequence (Q96LD8 whole entry, looked up): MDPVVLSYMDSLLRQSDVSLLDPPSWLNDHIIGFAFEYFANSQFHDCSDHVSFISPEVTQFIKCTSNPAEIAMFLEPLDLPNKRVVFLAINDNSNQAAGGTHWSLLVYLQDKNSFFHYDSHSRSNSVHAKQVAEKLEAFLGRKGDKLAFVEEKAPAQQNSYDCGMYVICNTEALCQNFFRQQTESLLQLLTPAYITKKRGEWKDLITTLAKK
# SENP8 block-2 = human SENP8 protease inhibitors, primary screen, biochemical, fluorescence, Nedd8 protein substrate, uHTS. recombinant SENP8. 0.64% of 360,000 active. Sentrin-specific protease 8 (Homo sapiens), Q96LD8. AID 602440, 2012. inhibition, % at 20 µM; in the data active = inhibition mostly above about 40%, no sharp cut-off; inactive = mostly below about 27%
# SENP1 inh = human SENP1 catalytic domain inhibitors, primary screen, biochemical, FRET, uHTS; inhibition, % at 10 µM; 0.21% of 360,000 active; Sentrin-specific protease 1 (Homo sapiens), Q9P0U3; AID 624204, 2012; recombinant SENP1 catalytic domain, CyPet-SUMO1-YPet FRET cleavage;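 active = inhibition at least 30% at 10 µM, raw YFP signal under a set limit, fluorescence ratio 0.5 to 1.5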;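 also: 0% = enzyme with DMSO and 100% = no enzyme wells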
# Target sequence (Q9P0U3 419-644 limits assumed): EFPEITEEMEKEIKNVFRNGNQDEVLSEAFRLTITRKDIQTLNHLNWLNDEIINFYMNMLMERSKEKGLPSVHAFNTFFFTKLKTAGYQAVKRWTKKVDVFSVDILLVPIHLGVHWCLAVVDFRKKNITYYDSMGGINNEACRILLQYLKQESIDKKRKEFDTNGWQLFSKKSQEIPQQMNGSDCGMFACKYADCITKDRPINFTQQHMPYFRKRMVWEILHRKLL
#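 Test system: hSENP1 catalytic domain, recombinant; Amount: 20 pM final SENP1 enzyme; Medium: Tris pH 8 buffer plus EDTA, NaCl, BME, BSA, NP40, catalase; Schedule: 50 min enzyme reaction, room temperature, light-protected; Technique: FRET fluorescence in CFP and YFP emission channels; Controls: no-enzyme wells low, DMSO-plus-enzyme wells high control.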
# SENP6 block = SENP6 protease inhibitors, primary screen, biochemical, luminescence, uHTS | Sentrin-specific protease 6 (Homo sapiens), Q9GZR1 | AID 2599, 2010 | Recombinant SENP6 catalytic domain, aminoluciferin luminescence | 1.8% of 330,000 active | inhibition, % at 10 µM;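 active = inhibition above about 50% at the single tested dose, limit read from the data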;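 also: plate controls were DMSO wells with enzyme for no effect and DMSO wells lacking enzyme for full effect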
# SENP7 inh = SENP7 protease inhibitors, primary screen, biochemical, luminescence, uHTS. AID 434973, 2010. inhibition, % at 5 µM. 1.5% of 330,000 active. Sentrin-specific protease 7 (Homo sapiens), Q9BQF6. recombinant SENP7, Z-RLRGG-aminoluciferin luminescence, 40 min;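 active = inhibition above about 50% at the single test dose, limit read from the data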;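 also: plate controls were DMSO with enzyme for no effect and no enzyme buffer wells for full effect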
# Numbers without * were called inactive; ? = inconclusive; nt = not tested or not shown.
SMILES,Platelet DG rel,SENP8 block-1,SENP8 block-2,SENP1 inh,SENP6 block,SENP7 inh
CCOC(=O)c1sc(NC(=O)c2ccc(OC(C)=O)cc2)nc1C,nt,68*,-53,0,98*,99*
O=[N+]([O-])c1ccccc1C1Nc2cccc3cccc(c23)N1,0,23,51*,-8,20,3
CC1CC1C(=O)Nc1nc2ccc(Cl)cc2s1 (centres undefined),10,-3,16,2,1,-2
Oc1c(C=NCc2ccc(F)cc2)[nH]c2ccc(Br)c(Cl)c12,-2,4,nt,nt,26,4
CCCCCCOC(=O)Nc1ccc(S(=O)(=O)Nc2cccc([N+](=O)[O-])c2)cc1,-2,-7,5,2,52*,-8
Cc1cc(C)n2[nH]c(=O)c(N=Nc3cccc(Cl)c3)c2n1,5,4,48*,1,-10,1
O=C1C=C(N2CCN(c3ccccn3)CC2)C(=O)c2c(O)ccc(O)c21,nt,nt,76*,2,nt,nt
COC/C=C/C1=CC2=CC(=O)C(C)(OC(=O)c3cnc4ccccc4n3)C(=O)C2=CN1c1ccc(CO)cc1 (centres undefined),-5,-3,nt,nt,-55,12
CCN1CCN(S(=O)(=O)c2ccc(S(=O)(=O)NCC3CCCO3)cc2)CC1 (centres undefined),-5,-6,1,3,6,-15
CSc1nsc(/C=C/Nc2ccc(F)cc2)c1C#N,0,7,-140,-25,22,7
O=c1[nH]c2ccc(NC(=S)Nc3ccccc3Cl)cc2[nH]1,54*,4,14,-8,19,4
O=c1c2c([nH]n1-c1ccccc1)CCSC2,-2,-5,46*,1,9,-2
O=C1c2ccccc2C(=O)c2[nH]c(=O)[nH]c21,-1,35,55*,-1,65*,36
Cn1c(Cc2cccs2)nnc1SCC(=O)Nc1ccccc1F,-1,16,15,0,2,-3
O=C(NCC(c1cccs1)N1CCOCC1)c1cn(-c2ccccc2)nc1-c1ccccc1 (centres undefined),nt,6,14,-2,-7,4
O=C(O)/C=C/c1coc2ccc(F)cc2c1=O,-13,1,-17,-1,-1,7
Cc1nc2ccc(-c3nc4ccccc4[nH]3)cc2[nH]1,3,16,-188,1,57*,49
Oc1ccc(/C=N/N2CCOCC2)c(O)c1O,0,-2,63*,4,14,-8
COc1ccc(NS(=O)(=O)c2ccc(NC(C)=O)cc2)nn1,1,-4,4,0,-17,12
COc1cc(/C=C2\C(=O)N(c3ccccc3)N=C2C)ccc1Oc1ccc([N+](=O)[O-])cc1[N+](=O)[O-],nt,nt,58*,2,nt,nt
CCC(=O)Nc1cccc(NC(=S)NC(=O)c2cc3ccccc3o2)c1,3,-1,15,2,10,76*
COc1cc2c(cc1OC)-c1c(OC)c(OC)cc3ccnc(c13)C2=O,2,-3,32,60*,9,6
COc1ccc(-c2nc(C#N)c(NC(C)c3ccccc3)o2)cc1OC (centres undefined),70*,-7,-499,-14,-4,-5
CC(C)Nc1nc(NC(C)(C)C)nc(Oc2ccc(=O)n(-c3ccccc3)n2)n1,60*,5,22,-1,-23,0
O=C(NCC1CCCO1)c1cc2c([nH]c3ccccc32)c(-c2cccc(Cl)c2)n1 (centres undefined),2,5,4,-9,-3,5
CC1CCN(c2nc3ccc(C(=O)O)cc3s2)CC1,-2,97*,21,-1,97*,96*
CCOC(=O)C(CC)(CCC(=O)OC)c1csc(Nc2ccccc2O)n1 (centres undefined),-1,-9,nt,nt,-7,-9
